Reference: ChEMBL document CHEMBL4613280, “Development of Pyrazolo[3,4-d]pyrimidine Kinase Inhibitors as Potential Clinical Candidates for Glioblastoma Multiforme” (ACS Med Chem Lett, 2020)
Calls of active or inactive are those of the source. No cut-off for these calls is given here.

Columns and labels:
[1] = target: Serine/threonine-protein kinase Sgk1 (Homo sapiens, UniProt O00141, S422D); assay: Inhibition of human N-terminal His6-tagged N-truncated human SGK1 harboring S422D mutant expressed in Sf21 cells using Sgktide-peptide as substrate in presence of [gamma-32P]ATP by scintillation counting method
[2] = Cytotoxicity against human GIN8 cells derived from invasive region of GBM patient assessed as reduction in cell viability measured after 48 hrs by Prestoblue assay; assay type: functional, cell-based
How it was run: (§1)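 Compounds diluted in DMEM containing 10% FBS and applied for 48 h. Viability read by PrestoBlue. IC50 calculated from three independent experiments, mean ± SE. Two-way ANOVA with Dunnett's multiple comparisons test.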

[3] = Cytotoxicity against human GIN28 cells derived from invasive region of GBM patient assessed as reduction in cell viability measured after 48 hrs by Prestoblue assay; assay type: functional, cell-based; how it was run: as §1
[4] = Cytotoxicity against human GCE28 cells derived from central tumor core of GBM patient assessed as reduction in cell viability measured after 48 hrs by Prestoblue assay; assay type: functional, cell-based; how it was run: as §1
Homo sapiens [5] = organism: Homo sapiens; assay: Induction of apoptosis in human GIN8 cells assessed as increase in caspase 3/7 activation at 12.5 uM measured after 48 hrs by CellEvent caspase 3/7 probe based fluorescence analysis; assay type: functional, cell-based
How it was run: (§2)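 Cells exposed 48 h to compounds diluted in 10% FBS DMEM. Activated caspase-3/7 detected with the CellEvent probe. Staurosporine 10.0 μM served as reference inducer. Mean ± SEM (n = 3). Two-way ANOVA with Dunnett's test.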

Homo sapiens [6] = organism: Homo sapiens; assay: Induction of apoptosis in human GIN28 cells assessed as increase in caspase 3/7 activation at 12.5 uM measured after 48 hrs by CellEvent caspase 3/7 probe based fluorescence analysis; assay type: functional, cell-based; how it was run: as §2
Homo sapiens [7] = organism: Homo sapiens; assay: Induction of apoptosis in human GCE28 cells assessed as increase in caspase 3/7 activation at 12.5 uM measured after 48 hrs by CellEvent caspase 3/7 probe based fluorescence analysis; assay type: functional, cell-based; how it was run: as §2
[8] = Synergistic cytotoxicity against human GIN28 cells assessed as combination index measured after 48 hrs in presence of 3-(4-chlorophenyl)-1-(2-chloro-2-phenylethyl)pyrazolo[3,4-d]pyrimidin-4-amine by Chou-Talalay assay; assay type: functional
How it was run: (§3)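 Each drug pair dosed at a 1:1 molar ratio on the GBM lines and incubated 48 h. CI computed from three independent IC50 experiments (n = 3), reported as mean ± SD.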

[9] = Synergistic cytotoxicity against human GCE28 cells assessed as combination index measured after 48 hrs in presence of 3-(4-chlorophenyl)-1-(2-chloro-2-phenylethyl)pyrazolo[3,4-d]pyrimidin-4-amine by Chou-Talalay assay; assay type: functional; how it was run: as §3
[10] = Antagonistic cytotoxicity against human GIN8 cells assessed as combination index measured after 48 hrs in presence of 3-(4-chlorophenyl)-1-(2-chloro-2-phenylethyl)pyrazolo[3,4-d]pyrimidin-4-amine by Chou-Talalay assay; assay type: functional; how it was run: as §3
[11] = Additive cytotoxicity against human GIN8 cells assessed as combination index measured after 48 hrs in presence of N-(3-bromophenyl)-1-(2-chloro-2-phenylethyl)6(2morpholinoethylsulfanyl)pyrazolo[3,4-d]pyrimidin-4-amine by Chou-Talalay assay; assay type: functional; how it was run: as §3
[12] = Additive cytotoxicity against human GIN28 cells assessed as combination index measured after 48 hrs in presence of N-(3-bromophenyl)-1-(2-chloro-2-phenylethyl)6(2morpholinoethylsulfanyl)pyrazolo[3,4-d]pyrimidin-4-amine by Chou-Talalay assay; assay type: functional; how it was run: as §3
[13] = Additive cytotoxicity against human GCE28 cells assessed as combination index measured after 48 hrs in presence of N-(3-bromophenyl)-1-(2-chloro-2-phenylethyl)6(2morpholinoethylsulfanyl)pyrazolo[3,4-d]pyrimidin-4-amine by Chou-Talalay assay; assay type: functional; how it was run: as §3

Sequence of Serine/threonine-protein kinase Sgk1 (O00141 whole entry S422D, the tested form may be a part): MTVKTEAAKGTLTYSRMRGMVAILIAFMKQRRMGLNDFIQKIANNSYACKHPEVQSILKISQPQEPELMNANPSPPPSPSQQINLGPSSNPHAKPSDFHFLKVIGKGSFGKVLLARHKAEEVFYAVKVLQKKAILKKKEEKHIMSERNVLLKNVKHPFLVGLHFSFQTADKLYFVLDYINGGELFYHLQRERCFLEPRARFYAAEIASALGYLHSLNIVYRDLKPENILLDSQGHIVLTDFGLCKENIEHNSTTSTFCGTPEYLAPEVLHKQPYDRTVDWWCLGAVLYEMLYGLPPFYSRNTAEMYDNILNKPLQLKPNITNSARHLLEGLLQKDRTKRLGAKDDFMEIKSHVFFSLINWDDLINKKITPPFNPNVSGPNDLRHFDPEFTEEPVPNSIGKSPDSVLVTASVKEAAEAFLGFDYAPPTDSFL

Work on `OCCNc1nc(NCCc2ccccc2)c2cnn(/C=C/c3ccccc3)c2n1` yielded a Ki [1] of 600 nM, an IC50 [2] of 10.5 µM and an IC50 [3] of 14.4 µM. For the same compound, the IC50 [4] was 10.7 µM, the Activity (Homo sapiens [5]) was “Active” and the Activity (Homo sapiens [6]) was “inactive”. For the same compound, the Activity (Homo sapiens [7]) was “Active”, the CI [8] was 0.57 and the CI [9] was 0.46. The CI [10] was 1.13, the CI [11] was 0.99 and the CI [12] was 0.9. For the same compound, the CI [13] was 0.97.
